From ChEMBL document CHEMBL2016487, “Pyrazolopyrimidines as dual Akt/p70S6K inhibitors” (Bioorg Med Chem Lett, 2012)

What was measured:
[1] = molecular target: T1, Ribosomal protein S6 kinase beta-1 (Homo sapiens, UniProt P23443); assay: Inhibition of p70S6K after 3 hrs by luciferase based chemiluminescence assay
[2] = molecular target: T2, RAC-alpha serine/threonine-protein kinase (Homo sapiens, UniProt P31749); assay: Inhibition of AKT1 after 3 hrs by luciferase based chemiluminescence assay
[3] = molecular target: T1, Ribosomal protein S6 kinase beta-1; assay: Inhibition of p70S6K-mediated ribosomal protein S6 phosphorylation in human A549 cells after 3 hrs by chemiluminescence assay; assay type: cell-based
Method in brief: (§1)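 A549 or PC-3 cells seeded at 7.5 × 10³ cells/well in DMEM with heat-inactivated 10% FBS, 1% penicillin–streptomycin, 1% non-essential amino acids, grown 48 h at 37 °C, 5% CO₂. Treated 3 h with compound at 1.2–300 nM, triplicate, 0.2% DMSO final. Fixed in 4% formaldehyde, blocked, probed with anti-phospho-S6 (Ser240/244) and anti-total-S6 overnight at 4 °C, chemiluminescent read-out.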

[4] = molecular target: T1, Ribosomal protein S6 kinase beta-1; assay: Inhibition of p70S6K-mediated ribosomal protein S6 phosphorylation in human PC3 cells after 3 hrs by chemiluminescence assay; assay type: cell-based, PC-3; method in brief: as §1
[5] = molecular target: T2, RAC-alpha serine/threonine-protein kinase; assay: Inhibition of AKT1-mediated GSK3beta phosphorylation in human PC3 cells after 3 hrs by chemiluminescence assay; assay type: cell-based, PC-3
Method in brief: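 PC-3 cells seeded at 7.5 × 10³ cells/well, grown 24 h, then serum-starved 24 h. Compound treatment 3 h in triplicate (0.2% DMSO final), followed by 100 ng/ml IGF1 for 30 min. Fixed and processed as a cell ELISA using anti-phospho-GSK3β (S9) and anti-total-GSK3β antibodies, chemiluminescent read-out.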

[6] = Drug metabolism in mouse liver microsomes at 15 uM after 30 mins; assay type: ADME, Microsome; settings: read-out: Drug metabolism
Method in brief: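 Mouse liver microsomes at 0.5 mg/mL, incubated 30 min with compound at 15 µM; value reported as % conversion.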

[7] = Clearance in rat at 2.5 mg/kg; assay type: ADME, organism-based; design: dose 2.5 mg/kg; settings: in vivo
[8] = Clearance in dog at 3 mg/kg; assay type: ADME, organism-based, Canis lupus familiaris; design: dose 3 mg/kg; settings: in vivo
[9] = Clearance in monkey at 3 mg/kg; assay type: ADME, organism-based, Macaca mulatta; design: dose 3 mg/kg; settings: rhesus monkey, in vivo
[10] = Volume of distribution in rat at 2.5 mg/kg; assay type: ADME, organism-based; design: dose 2.5 mg/kg; settings: in vivo
[11] = Volume of distribution in dog at 3 mg/kg; assay type: ADME, organism-based, Canis lupus familiaris; design: dose 3 mg/kg; settings: in vivo
[12] = Volume of distribution in monkey at 3 mg/kg; assay type: ADME, organism-based, Macaca mulatta; design: dose 3 mg/kg; settings: rhesus monkey, in vivo
[13] = Half life in rat at 2.5 mg/kg, iv; assay type: ADME, organism-based; design: dose 2.5 mg/kg, route intravenous; settings: in vivo
[14] = Half life in dog at 3 mg/kg, iv; assay type: ADME, organism-based, Canis lupus familiaris; design: dose 3 mg/kg, route intravenous; settings: in vivo
[15] = Half life in monkey at 3 mg/kg, iv; assay type: ADME, organism-based, Macaca mulatta; design: dose 3 mg/kg, route intravenous; settings: rhesus monkey, in vivo
[16] = Half life in rat at 2.5 mg/kg, po; assay type: ADME, organism-based; design: dose 2.5 mg/kg, route oral; settings: in vivo
[17] = Half life in dog at 3 mg/kg, po; assay type: ADME, organism-based, Canis lupus familiaris; design: dose 3 mg/kg, route oral; settings: in vivo
[18] = Half life in monkey at 3 mg/kg, po; assay type: ADME, organism-based, Macaca mulatta; design: dose 3 mg/kg, route oral; settings: rhesus monkey, in vivo
[19] = Oral bioavailability in rat at 2.5 mg/kg; assay type: ADME, organism-based; settings: in vivo
[20] = Oral bioavailability in dog at 3 mg/kg; assay type: ADME, organism-based, Canis lupus familiaris; settings: in vivo
[21] = Oral bioavailability in monkey at 3 mg/kg; assay type: ADME, organism-based, Macaca mulatta; settings: rhesus monkey, in vivo
[22] = Cmax in rat at 2.5 mg/kg, iv; assay type: ADME, organism-based; design: dose 2.5 mg/kg, route intravenous; settings: in vivo
[23] = Cmax in dog at 3 mg/kg, iv; assay type: ADME, organism-based, Canis lupus familiaris; design: dose 3 mg/kg, route intravenous; settings: in vivo
[24] = Cmax in monkey at 3 mg/kg, iv; assay type: ADME, organism-based, Macaca mulatta; design: dose 3 mg/kg, route intravenous; settings: rhesus monkey, in vivo
[25] = Cmax in rat at 2.5 mg/kg, po; assay type: ADME, organism-based; design: dose 2.5 mg/kg, route oral; settings: in vivo
[26] = Cmax in dog at 3 mg/kg, po; assay type: ADME, organism-based, Canis lupus familiaris; design: dose 3 mg/kg, route oral; settings: in vivo
[27] = Cmax in monkey at 3 mg/kg, po; assay type: ADME, organism-based, Macaca mulatta; design: dose 3 mg/kg, route oral; settings: rhesus monkey, in vivo
Rattus norvegicus [28] = assay: Dose normalized AUC in rat at 2.5 mg/kg, iv; assay type: ADME, organism-based; design: dose 2.5 mg/kg, route intravenous; settings: in vivo
Canis familiaris [29] = assay: Dose normalized AUC in dog at 3 mg/kg, iv; assay type: ADME, organism-based, Canis lupus familiaris; design: dose 3 mg/kg, route intravenous; settings: in vivo
Rhesus monkey [30] = assay: Dose normalized AUC in monkey at 3 mg/kg, iv; assay type: ADME, organism-based, Macaca mulatta; design: dose 3 mg/kg, route intravenous; settings: in vivo
Rattus norvegicus [31] = assay: Dose normalized AUC in rat at 2.5 mg/kg, po; assay type: ADME, organism-based; design: dose 2.5 mg/kg, route oral; settings: in vivo
Canis familiaris [32] = assay: Dose normalized AUC in dog at 3 mg/kg, po; assay type: ADME, organism-based, Canis lupus familiaris; design: dose 3 mg/kg, route oral; settings: in vivo
Rhesus monkey [33] = assay: Dose normalized AUC in monkey at 3 mg/kg, po; assay type: ADME, organism-based, Macaca mulatta; design: dose 3 mg/kg, route oral; settings: in vivo
[34] = Plasma concentration in mouse at 100 mg/kg after 1 hr; assay type: ADME, organism-based; design: dose 100 mg/kg
Method in brief: (§2)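 Mouse plasma levels measured 1 and 4 h after a 100 mg/kg dose.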

[35] = Plasma concentration in mouse at 100 mg/kg after 4 hrs; assay type: ADME, organism-based; design: dose 100 mg/kg; method in brief: as §2
PC-3 [36] = assay: Inhibition of PRAS40 phosphorylation in human PC3 cells xenografted model at 100 mg/kg bid; assay type: functional
Method in brief: (§3)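 PC-3 prostate carcinoma model; compound given at 100 mg/kg bid, five doses in total before phospho-S6, phospho-GSK3β and phospho-PRAS40 levels were measured.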

PC-3 [37] = assay: Inhibition of ribosomal protein S6 phosphorylation in human PC3 cells xenografted model at 100 mg/kg bid; assay type: functional; method in brief: as §3
PC-3 [38] = assay: Inhibition of GSK3beta phosphorylation in human PC3 cells xenografted model at 100 mg/kg bid; assay type: functional; method in brief: as §3
PC-3 [39] = assay: Anticancer activity against human PC3 prostate tumor cell xenografted model at 50 mg/kg, po qd for 15 days; assay type: functional; settings: PC-3, 360 h, read-out: TGI
Method in brief: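 PC-3 xenograft efficacy study; oral dosing at 50 mg/kg qd for 15 days, tumor growth inhibition determined.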

A549 [40] = assay: Anticancer activity against human A549 cell xenografted model at 50 mg/kg, po qd for 2 days every 4 days; assay type: functional; settings: read-out: TGI
A549 [41] = assay: Anticancer activity against human A549 cell xenografted model at 100 mg/kg, po qd for 2 days every 4 days; assay type: functional; settings: read-out: TGI
Method in brief: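 A549 xenograft; oral dosing at 50 mg/kg qd, or 100 mg/kg qd for two days every 4 days; tumor growth inhibition determined.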

T2 sequence (P31749 whole entry): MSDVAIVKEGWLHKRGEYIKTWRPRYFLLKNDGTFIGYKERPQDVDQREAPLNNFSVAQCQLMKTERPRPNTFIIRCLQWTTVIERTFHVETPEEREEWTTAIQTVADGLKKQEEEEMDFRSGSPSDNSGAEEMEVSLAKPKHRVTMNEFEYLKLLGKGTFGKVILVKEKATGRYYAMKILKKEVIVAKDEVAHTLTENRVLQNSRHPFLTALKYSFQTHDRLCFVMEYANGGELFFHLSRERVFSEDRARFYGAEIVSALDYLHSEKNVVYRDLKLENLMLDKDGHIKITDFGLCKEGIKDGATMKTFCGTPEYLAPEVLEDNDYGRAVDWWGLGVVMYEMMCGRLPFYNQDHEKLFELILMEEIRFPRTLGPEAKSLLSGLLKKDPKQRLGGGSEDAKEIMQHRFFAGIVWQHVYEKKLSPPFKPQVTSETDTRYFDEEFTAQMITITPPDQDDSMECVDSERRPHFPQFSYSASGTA
T1 sequence (P23443 whole entry): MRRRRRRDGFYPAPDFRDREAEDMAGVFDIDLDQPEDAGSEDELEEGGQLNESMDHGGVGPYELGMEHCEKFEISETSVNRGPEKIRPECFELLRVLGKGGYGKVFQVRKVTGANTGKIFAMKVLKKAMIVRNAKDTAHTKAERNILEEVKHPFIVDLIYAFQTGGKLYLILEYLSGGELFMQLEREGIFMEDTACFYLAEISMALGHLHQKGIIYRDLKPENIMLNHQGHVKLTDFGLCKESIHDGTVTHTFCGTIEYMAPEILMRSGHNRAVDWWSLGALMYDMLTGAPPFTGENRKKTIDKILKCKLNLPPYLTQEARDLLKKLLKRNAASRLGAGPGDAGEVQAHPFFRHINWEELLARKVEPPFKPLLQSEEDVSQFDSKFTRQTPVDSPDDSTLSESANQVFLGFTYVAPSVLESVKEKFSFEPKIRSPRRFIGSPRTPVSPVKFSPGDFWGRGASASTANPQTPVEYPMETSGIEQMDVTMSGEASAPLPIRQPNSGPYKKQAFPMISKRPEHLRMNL

`COC(=O)c1cc(NCCN2CCCC2)c(C)c(N2CCN(c3ncnc4[nH]nc(Br)c34)CC2)c1` showed an IC50 [1] of 2 nM, an IC50 [2] of 5 nM and an IC50 [3] of 44 nM. The IC50 [4] was 52 nM and the IC50 [5] was 1840 nM.

Work on `CCc1n[nH]c2ncnc(N3CCN(c4cc(Cl)cc(NCCN5CCCC5)c4C)CC3)c12` yielded an IC50 [1] of 3 nM, an IC50 [2] of 434 nM and an IC50 [3] of 80 nM. The IC50 [4] was 832 nM, the metabolised at 0.5 h, 15 µM [6] was 18% and the IC50 [5] was 3590 nM.

Compound `Cc1c(NCCN2CCCC2)cc(C(=O)CCC(F)(F)F)cc1N1CCN(c2ncnc3[nH]nc(Br)c23)CC1` [XL-418] has an IC50 [1] of 2 nM, an IC50 [2] of 1 nM and an IC50 [3] of 30 nM. For the same compound, the IC50 [4] was 55 nM, the clearance [7] was 45.4 mL/min/kg and the clearance [8] was 26 mL/min/kg. For the same compound, the clearance [9] was 20.5 mL/min/kg, the Vd [10] was 12.9 L/kg and the Vd [11] was 17 L/kg. It also gave a Vd [12] of 6.9 L/kg, a half-life [13] of 3.5 h and a half-life [14] of 7.5 h. The half-life [15] was 6.1 h, the half-life [16] was 7.9 h and the half-life [17] was 10.4 h. It also gave a half-life [18] of 6.4 h, a bioavailability [19] of 35% and a bioavailability [20] of 58%. It also gave a bioavailability [21] of 77%, a Cmax [22] of 330 nM and a Cmax [23] of 210 nM. It also gave a Cmax [24] of 580 nM, a Cmax [25] of 40 nM and a Cmax [26] of 100 nM. It also gave a Cmax [27] of 400 nM, an AUC/dose (Rattus norvegicus [28]) of 0.64 µM·kg·h/mg and an AUC/dose (Canis familiaris [29]) of 0.95 µM·kg·h/mg. It also gave an AUC/dose (Rhesus monkey [30]) of 1.22 µM·kg·h/mg, an AUC/dose (Rattus norvegicus [31]) of 0.17 µM·kg·h/mg and an AUC/dose (Canis familiaris [32]) of 0.54 µM·kg·h/mg. It also gave an AUC/dose (Rhesus monkey [33]) of 0.94 µM·kg·h/mg, a concentration at 1 h [34] of 1600 nM and a concentration at 4 h [35] of 3100 nM. For the same compound, the inhibition in vivo at 100 mg/kg (PC-3 [36]) was 76%, the inhibition in vivo at 100 mg/kg (PC-3 [37]) was 90% and the inhibition in vivo at 100 mg/kg (PC-3 [38]) was 46%. It also gave an inhibition in vivo at 50 mg/kg (PC-3 [39]) of 52%, an inhibition in vivo at 50 mg/kg (A549 [40]) of 71% and an inhibition in vivo at 100 mg/kg (A549 [41]) of 96%. It also gave an IC50 [5] of 194 nM.

Work on `Cc1c(NCCN2CCCC2)cc(CCC(C)(C)C)cc1N1CCN(c2ncnc3[nH]nc(Br)c23)CC1` yielded an IC50 [1] of 2 nM, an IC50 [2] of 7 nM and an IC50 [3] of 116 nM. The IC50 [4] was 203 nM and the IC50 [5] was 1980 nM.

`CCOc1cc(NCCN2CCCC2)c(C)c(N2CCN(c3ncnc4[nH]nc(Br)c34)CC2)c1` gave an IC50 [1] of 2 nM, an IC50 [2] of 56 nM and an IC50 [3] of 197 nM. It also gave an IC50 [5] of 9070 nM.

Compound `Cc1c(NCCN2CCCC2)cc(COCC(F)(F)F)cc1N1CCN(c2ncnc3[nH]nc(Br)c23)CC1` has an IC50 [1] of 2 nM, an IC50 [2] of 8 nM and an IC50 [3] of 17 nM. For the same compound, the IC50 [4] was 66 nM, the clearance [7] was 63.5 mL/min/kg and the Vd [10] was 9.7 L/kg. For the same compound, the half-life [13] was 2.1 h, the half-life [16] was 1.4 h and the bioavailability [19] was 11%. For the same compound, the Cmax [22] was 390 nM, the Cmax [25] was 20 nM and the AUC/dose (Rattus norvegicus [28]) was 0.43 µM·kg·h/mg. The AUC/dose (Rattus norvegicus [31]) was 0.05 µM·kg·h/mg, the concentration at 1 h [34] was 1200 nM and the concentration at 4 h [35] was 1200 nM. The IC50 [5] was 730 nM.
